Results pooled from the literature.
Each line is one published result; the experiments were not run side by side.
Target: Serine/threonine-protein kinase MRCK beta (CDC42BPB, Homo sapiens, UniProt Q9Y5S2)

Structure (SMILES) | read-out | action | method | tested at | measurement | value
Cc1ccc(Nc2nccc(N(C)c3ccc4c(C)n(C)nc4c3)n2)cc1S(N)(=O)=O | enzyme activity | inhibitor | – | 0.3 µM | inhibition | 9%
Cc1noc([C@H]2C[C@@H](c3ccc(C(F)(F)F)cc3)CN(C(=O)N3CCS(=O)(=O)C3)C2)n1 | cell-free assay | – | competition with immobilised ligand | 1 µM | remaining binding | 100%
CCN(CC)CCNC(=O)c1c(C)[nH]c(/C=C2\C(=O)Nc3ccc(F)cc32)c1C | enzyme activity | inhibitor | – | 10 µM | inhibition | 17%
CCN(CC)c1ccc(C2=NNC(=O)CC2C)cc1[N+](=O)[O-] (stereo not drawn) | enzyme activity | inhibitor | – | 10 µM | remaining activity | 101%
CCCOc1ccc(OC)c(F)c1C(=O)c1ccc(C(=O)N[C@@H]2CNC[C@H]2NC(=O)c2ccc3[nH]ncc3c2)cc1 | enzyme activity | inhibitor | – | 0.75 µM | remaining activity | 7%
Oc1cccc(-c2nc(N3CCOCC3)c3oc4ncccc4c3n2)c1 | cell-free assay | – | – | 0.5 µM | remaining signal | 99.4%
O=C(Nc1cnn(-c2csc(C(=O)NC3COC3)c2)c1)Nc1ccccc1Cl | enzyme activity | inhibitor | – | 5 µM | remaining activity | 97.1%
O=C(NC[C@@H]1[C@H]2CN(C(=O)OCc3cc(C(F)(F)F)cc(C(F)(F)F)c3)C[C@@H]12)c1ccc2[nH]nnc2c1 | cell-free assay | – | competition with immobilised ligand | 1 µM | remaining binding | 100%
Nc1ncnc2occ(-c3ccc(NC(=O)Nc4cc(C(F)(F)F)ccc4F)cc3)c12 | enzyme activity | inhibitor | – | 20 µM | remaining activity | 33%
O=C1NC(=O)c2cc(Nc3ccc(F)cc3)c(Nc3ccc(F)cc3)cc21 | cell-free assay | – | – | 0.5 µM | remaining signal | 100%
CC(C)(O)[C@H]1CC[C@H](Nc2ccc3ncc(-c4cccc(C(F)(F)F)c4)n3n2)CC1 | enzyme activity | inhibitor | – | 1 µM | remaining activity | 98.9%
CN(c1ccnc(CNc2nc(Nc3ccc4c(c3)CC(=O)N4)ncc2C(F)(F)F)n1)S(C)(=O)=O | cell-free assay | – | competition with immobilised ligand | 1 µM | remaining binding | 100%
Cc1cnc(NC2CCOCC2)nc1-n1cnc(C(=O)NC(CN)c2cc(F)cc(Cl)c2)c1 (stereo not drawn) | enzyme activity | inhibitor | radiometric | 1 µM | remaining activity | 59%
Cc1ccc(NC(=O)c2ccc(C)c(C(F)(F)F)c2)cc1C#Cc1nn(C2CCC(O)CC2)c2ncnc(N)c12 (stereo not drawn) | cell-free assay | – | – | 10 µM | remaining signal | 87%
CS(=O)(=O)c1cc(C2(NC(=O)c3cncc4c3cnn4-c3ccc(F)cc3)CC2)ccn1 | cell-free assay | – | competition with immobilised ligand | 1 µM | remaining binding | 100%
O=c1cc(-c2cccc3c2Sc2ccccc2S3)oc(N2CCOCC2)c1 | enzyme activity | inhibitor | – | 0.5 µM | remaining activity | 103%
COc1cccc(CNC(=O)c2nc3scc(COCc4ccc(C(=O)O)cc4)c3c(=O)[nH]2)c1 | cell-free assay | – | competition with immobilised ligand | 1 µM | remaining binding | 99.5%
CCCCNc1ncc2c(-c3ccc(F)cc3)nn(C[C@H]3CC[C@H](N)CC3)c2n1 | target engagement in cells | inhibitor | chemoproteomics | 20 mM | inhibition | 3.6%
